Screening results from PubChem.
Many of the other results were omitted from the sample, so hits are more common in it than they were.
Fibroblast inh = blocks proliferation of human lung fibroblasts; 85,000 tested, 1.1% active; LL 47 human lung fibroblast viability, ATP luminescence; hits give low values; AID 719; viability, % at 10 µM;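 active = viability at or below 50% in the single dose screen; inactive = viability above 50%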;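 also: compound exposure lasted 72 h before the ATP readout; 100% = median luminescence of untreated cell-only wells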
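Material: human lung fibroblast line LL 47, low passage; Evaluation: viability percentage against median untreated-cell control; Buffer or medium: 15% FBS in IMEM; Incubation: 72 h compound exposure at 37 °C after overnight plating; Dosing: 0.1% DMSO in all compound wells; Measured by: CellTiter-Glo luminescence.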
PTEN del growth = PTEN-deleted cell growth suppression; viability, % at 10 µM; HCT116 PTEN-null viability, CellTiter-Glo, 60 h; hits give low values; 140,000 tested, 1.2% active;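 active = viability at or below a set limit, 4 SD under the median of all tested compounds, cut at about 3.7% in these data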;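 also: PTEN knockout HCT116 line with beta catenin targeted HCT116 as companion control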
H69AR growth 86K = growth inhibitors of human H69AR lung tumor cells. H69AR lung tumor viability, ATP luminescence, 72 h; hits give low values. viability, % at 10 µM. 85,000 tested, 6% active;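 active = viability at or below 40%; inactive = viability above 40%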;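 also: multidrug resistant small cell line overexpressing MRP-1 efflux transporter; 100% = mean luminescence of untreated control wells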
HUVEC inhibit = inhibitors of human endothelial cell proliferation. viability, % at 10 µM (by protocol). 86,000 tested, 1.1% active. HUVEC proliferation, CellTiter-Glo luminescence, 72 h; hits give low values. AID 648;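 active = viability at or below 30%; inactive = viability above 30%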;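 also: 100% = median luminescence of DMSO-only cell control wells on each plate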
HCT116 bCat-KO = beta-catenin-lacking colon tumor cell growth suppression. 140,000 tested, 1.5% active. viability, % at 10 µM. HCT116 beta-catenin knockout viability, CellTiter-Glo, 60 h; hits give low values;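 active = viability at or under a set limit, the compound median less 4 SD, cut at about 6% in these data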;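 also: 0% = Hyamine 1622 control at 20 µM and 100% = untreated cell control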
* hit, by the source's call.

c1ccc(-n2ncc3c(N4CCN(CCOc5cccc6ccccc56)CC4)ncnc32)cc1 was read as Fibroblast inh 95.7, PTEN del growth 68.2, H69AR growth 86K 76.6, HUVEC inhibit 72.6 and HCT116 bCat-KO 69.4.
`O=C(O)Cn1c(P(=O)(O)c2ccccc2)nc2ccccc21` gave Fibroblast inh 96.1, PTEN del growth 105.1, H69AR growth 86K 99.1, HUVEC inhibit 92.0 and HCT116 bCat-KO 96.5.
COCCn1c(Cc2ccccc2)nnc1SCC(=O)N(C)C was read as Fibroblast inh 96.5, PTEN del growth 111.1, H69AR growth 86K 88.6, HUVEC inhibit 99.0 and HCT116 bCat-KO 108.7.
For O=c1cc(/C=C/c2cccs2)[nH]c2ccccc12 the results were Fibroblast inh 78.6, PTEN del growth 21.7, H69AR growth 86K 24.9*, HUVEC inhibit 56.7 and HCT116 bCat-KO 13.5.
Screening CCN(CC)c1ccc(/C=N/Nc2nc3ccccc3[nH]2)c(O)c1 returned PTEN del growth 7.1 and HCT116 bCat-KO 3.5*.
`Cc1nc2nc3c(cn2n1)C(=O)CC(C)(C)C3` gave Fibroblast inh 93.2, PTEN del growth 95.5, H69AR growth 86K 98.7, HUVEC inhibit 104.9 and HCT116 bCat-KO 91.4.
`Cc1cccc(NC(=O)CCN2C(=O)C3C4C=CC(C4)C3C2=O)c1` (stereo not given) gave Fibroblast inh 107.8, PTEN del growth 93.0, H69AR growth 86K 96.2, HUVEC inhibit 92.2 and HCT116 bCat-KO 94.6.
For COc1ccc(S(=O)(=O)NCCc2csc(-c3cccnc3)n2)cc1 the results were Fibroblast inh 101.8, PTEN del growth 100.0, H69AR growth 86K 95.0, HUVEC inhibit 105.2 and HCT116 bCat-KO 96.4.
CCn1c(C)c(CCC(=O)O)c(=O)n2nc(-c3ccccc3OC)cc12 was read as Fibroblast inh 92.6, PTEN del growth 103.7, H69AR growth 86K 51.4, HUVEC inhibit 82.3 and HCT116 bCat-KO 86.7.
`Nc1c(C(=O)Nc2ccc(S(=O)(=O)N3CCCC3)cc2)sc2nc3cc4c(cc3cc12)CCC4` gave PTEN del growth 1.5* and HCT116 bCat-KO 5.8*.
`CCOC(=O)C1=C(C)NC(SCC(=O)Nc2nc(C)cs2)=C(C#N)C1c1cccs1` (stereo not given) gave Fibroblast inh 98.0, PTEN del growth 19.2, H69AR growth 86K 37.1*, HUVEC inhibit 46.5 and HCT116 bCat-KO 41.1.
`O=C1CC(Sc2nnc(-c3ccccc3)o2)C(=O)N1c1ccccc1` (stereo not given) gave Fibroblast inh 90.3, PTEN del growth 115.8, H69AR growth 86K 1.8*, HUVEC inhibit 106.4 and HCT116 bCat-KO 96.5.
For CCCCn1c(=N)n(CC(O)COc2ccc(C)cc2)c2ccccc21 (stereo not given) the results were Fibroblast inh 71.5, PTEN del growth 1.7*, H69AR growth 86K 7.4*, HUVEC inhibit 82.9 and HCT116 bCat-KO 2.0*.
`COC(=O)c1[nH]c2cc(C)ccc2c1NC(=O)CN1CCCc2ccccc21` gave PTEN del growth 4.2 and HCT116 bCat-KO 5.5*.
Screening CC1CC(C)CN(S(=O)(=O)c2ccc(Oc3ccc([N+](=O)[O-])cc3)cc2)C1 (stereo not given) returned PTEN del growth 70.9 and HCT116 bCat-KO 80.3.
CCCS(=O)(=O)c1nc(S(=O)(=O)c2ccc(C)cc2)c(N2CCc3ccccc3C2)s1 was read as PTEN del growth 68.7 and HCT116 bCat-KO 60.4.
`O=C(c1cn(-c2ccccc2)nc1-c1cccs1)N(CCO)Cc1ccccc1` gave Fibroblast inh 96.0, PTEN del growth 38.9, H69AR growth 86K 23.4*, HUVEC inhibit 74.8 and HCT116 bCat-KO 47.4.
For Cn1nc(-c2ccc(Cl)cc2)nc2c(=O)n(C)c(=O)nc1-2 the results were Fibroblast inh 31.9*, PTEN del growth 86.1, H69AR growth 86K 0.7*, HUVEC inhibit 3.6* and HCT116 bCat-KO 79.5.
Screening CCOC(=O)CC1=NN(c2ccccc2)C(=O)/C1=C\c1ccc(OC)cc1OC returned PTEN del growth 98.9 and HCT116 bCat-KO 93.0.
Screening CCCOc1ccc2oc(=O)c3c(c2c1)CCCN3C(=O)CN1CCc2ccccc2C1 returned Fibroblast inh 94.5, PTEN del growth 47.3, H69AR growth 86K 39.6*, HUVEC inhibit 44.4 and HCT116 bCat-KO 42.1.
`C=CCn1c(SCC(=O)Nc2sccc2C(N)=O)nc2ccccc2c1=O` gave Fibroblast inh 87.6, PTEN del growth 76.4, H69AR growth 86K 31.3*, HUVEC inhibit 58.7 and HCT116 bCat-KO 75.5.
`COc1ccc(C2(C)NC(=O)N(Cc3cc(Cl)cc4c3OCOC4)C2=O)cc1OC` (stereo not given) gave Fibroblast inh 90.6, PTEN del growth 96.4, H69AR growth 86K 87.6, HUVEC inhibit 112.2 and HCT116 bCat-KO 103.4.
For Cc1ccc(C(=O)/C=C\C(=O)c2ccc(C)cc2)cc1 the results were PTEN del growth 1.8* and HCT116 bCat-KO 1.7*.
`O=C(COc1ccccc1)N1CCN(c2ncnc3c2cnn3-c2ccccc2)CC1` gave Fibroblast inh 96.5, PTEN del growth 83.2, H69AR growth 86K 40.0*, HUVEC inhibit 114.7 and HCT116 bCat-KO 84.9.
`CC1(C)CC(=O)C2=C(C1)Oc1nc3ccccc3cc1C2C(C#N)C#N` (stereo not given) gave Fibroblast inh 16.8*, PTEN del growth 6.2, H69AR growth 86K 1.6*, HUVEC inhibit 50.0 and HCT116 bCat-KO 8.6.
For COc1cc(N=c2c([N+](=O)[O-])nn(-c3ccc4c(c3)OCCO4)n2O)cc(OC)c1 the results were PTEN del growth 0.3* and HCT116 bCat-KO 0.8*.
Cn1c(N2CCOCC2)nc(-c2ccccc2)c1-c1ccccc1 was read as PTEN del growth 89.2 and HCT116 bCat-KO 80.2.
CC(=O)c1sc(NC(=O)C(C)(C)C)nc1C was read as Fibroblast inh 111.6, PTEN del growth 109.3, H69AR growth 86K 90.6, HUVEC inhibit 90.0 and HCT116 bCat-KO 90.5.
`COc1ccc(CN2C(=O)C(O)(CC(=O)c3ccc4c(c3)OCO4)c3ccccc32)cc1OC` (stereo not given) gave Fibroblast inh 105.3, PTEN del growth 28.2, H69AR growth 86K 27.8*, HUVEC inhibit 104.7 and HCT116 bCat-KO 49.1.
For Cc1occc1-c1nnc(SCC(=O)N2CCc3ccccc32)o1 the results were Fibroblast inh 96.6, PTEN del growth 89.9, H69AR growth 86K 1.3*, HUVEC inhibit 90.8 and HCT116 bCat-KO 80.8.
For CN(C)C=Nc1ncc2c3ccccc3n(CCN(C)C)c2c1C#N the results were Fibroblast inh 63.4, PTEN del growth 19.8, H69AR growth 86K 53.8, HUVEC inhibit 65.5 and HCT116 bCat-KO 23.6.
COc1ccc(C2c3ccc4ccccc4c3Oc3ncn4nc(Cc5ccccc5)nc4c32)cc1OC (stereo not given) was read as PTEN del growth 70.9 and HCT116 bCat-KO 83.6.
CCCn1c(=O)c2ccccc2n2c(SCC(=O)N3CCc4ccccc4C3)nnc12 was read as PTEN del growth 98.8 and HCT116 bCat-KO 98.2.
O=C(N/N=C/c1cccc(C(F)(F)F)c1)C1CCN(c2ncc(C(F)(F)F)cc2Cl)CC1 was read as PTEN del growth 2.1* and HCT116 bCat-KO 4.0*.
